Laboratory results as given in ChEMBL document CHEMBL3525900, “Pharmacokinetics, distribution, and metabolism of [14C]sunitinib in rats, monkeys, and humans” (Drug Metab Dispos, 2012).

Assays:
Rattus norvegicus [1] = test: AUC (0 to infinity) as total radioactivity in male Sprague-Dawley rat plasma at 15 mg/kg, po administered as single dose by LC/MS/MS analysis; format: ADME, organism-based; set-up: time infinity, dose 15 mg/kg, dosed compound name [14C]Sunitinib, route oral; conditions: in vivo
Outline: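 Single dose of [14C]sunitinib L-malate as free base, 50 µCi/kg. IV dose was 5 mg/kg by tail vein in 5 females. Oral dose was 15 mg/kg by gavage in 3 females and 3 males. Total radioactivity was by scintillation counting. […] Cmax was read from raw data, t½ by log-linear regression, AUC by linear trapezoidal rule.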

[2] = Drug recovery in urine of human at 50 mg, po administered as single dose during 0 to 504 hrs by liquid scintillation counting; format: ADME, organism-based; set-up: dosed compound name [14C]Sunitinib; conditions: in vivo
Rattus norvegicus [3] = test: Total drug recovery in female Sprague-Dawley rat at 15 mg/kg, po administered as single dose during 0 to 72 hrs by liquid scintillation counting; format: ADME, organism-based; set-up: dose 15 mg/kg, dosed compound name [14C]Sunitinib, route oral; conditions: in vivo
Spleen [4] = test: Drug concentration in male Lister Hooded pigmented rat spleen assessed as radioactivity per gram of tissue at 20 mg/kg administered as single dose via gastric gavage measured after 24 hrs by autoradiographic analysis; format: ADME, organism-based; set-up: dose 20 mg/kg, dosed compound name [14C]Sunitinib; conditions: in vivo, po
[5] = Drug concentration in male albino rat thyroid gland assessed as radioactivity per gram of tissue at 20 mg/kg administered as single dose via gastric gavage measured after 3 hrs by autoradiographic analysis; format: ADME, organism-based; set-up: dose 20 mg/kg, dosed compound name [14C]Sunitinib; conditions: in vivo, po
Pancreas = test: Drug concentration in female albino rat pancreas assessed as radioactivity per gram of tissue at 20 mg/kg administered as single dose via gastric gavage measured after 6 hrs by autoradiographic analysis; format: ADME, organism-based; set-up: dose 20 mg/kg, dosed compound name [14C]Sunitinib; conditions: in vivo, po
Outline: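 Sprague Dawley (albino) and Lister Hooded (pigmented) rats, ca 7-8 weeks old, 179-310 g, acclimated 7 days. Single gavage dose of [14C]sunitinib L-malate (15 mg freebase/kg, 100 µCi/kg). One male and one female killed by CO2 per time point: albino at 3, 6, 24, 72, 168 h; pigmented at 24, 72, 168, 336 h. Carcasses frozen in solid CO2/hexane, 30 µm sagittal sections freeze-dried. Tissue radioactivity read by quantitative whole-body autoradiography against regression of standards, mean background subtracted.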

Zone of skin [6] = test: Drug concentration in male albino rat abdomen skin assessed as radioactivity per gram of tissue at 20 mg/kg administered as single dose via gastric gavage measured after 3 hrs by autoradiographic analysis; format: ADME, organism-based; set-up: dose 20 mg/kg, dosed compound name [14C]Sunitinib; conditions: in vivo, po
[7] = Drug concentration in male Lister Hooded pigmented rat preputial gland assessed as radioactivity per gram of tissue at 20 mg/kg administered as single dose via gastric gavage measured after 168 hrs by autoradiographic analysis; format: ADME, organism-based; set-up: dose 20 mg/kg, dosed compound name [14C]Sunitinib; conditions: in vivo, po
Stomach [8] = test: Drug concentration in female albino rat stomach assessed as radioactivity per gram of tissue at 20 mg/kg administered as single dose via gastric gavage measured after 3 hrs by autoradiographic analysis; format: ADME, organism-based; set-up: dose 20 mg/kg, dosed compound name [14C]Sunitinib; conditions: in vivo, po
[9] = Drug concentration in female albino rat uveal tract assessed as radioactivity per gram of tissue at 20 mg/kg administered as single dose via gastric gavage measured after 3 hrs by autoradiographic analysis; format: ADME, organism-based; set-up: dose 20 mg/kg, dosed compound name [14C]Sunitinib; conditions: in vivo, po
[10] = Drug concentration in female albino rat bladder assessed as radioactivity per gram of tissue at 20 mg/kg administered as single dose via gastric gavage measured after 6 hrs by autoradiographic analysis; format: ADME, organism-based, Urinary bladder; set-up: dose 20 mg/kg, dosed compound name [14C]Sunitinib; conditions: in vivo, po
Outline: (§1)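 Sprague Dawley (albino) rats, ca 7-8 weeks old, received a single gastric-gavage dose of [14C]sunitinib L-malate at 20 mg/kg (15 mg freebase/kg, 100 µCi/kg). One animal per sex killed by CO2 at 3, 6, 24, 72 and 168 h, then frozen in CO2/hexane. 30 µm sagittal sections were cut and freeze-dried. Radioactivity per gram quantified by whole-body autoradiography using regression against standards. LOQ 0.04–0.06 µg freebase equiv/g.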

[11] = Drug concentration in female albino rat bone marrow assessed as radioactivity per gram of tissue at 20 mg/kg administered as single dose via gastric gavage measured after 6 hrs by autoradiographic analysis; format: ADME, organism-based; set-up: dose 20 mg/kg, dosed compound name [14C]Sunitinib; conditions: in vivo, po; outline: as §1
Heart = test: Drug concentration in female albino rat heart assessed as radioactivity per gram of tissue at 20 mg/kg administered as single dose via gastric gavage measured after 6 hrs by autoradiographic analysis; format: ADME, organism-based; set-up: dose 20 mg/kg, dosed compound name [14C]Sunitinib; conditions: in vivo, po
Outline: (§2)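 Sprague Dawley albino rats, ca 7-8 weeks old, dosed once by gastric gavage with [14C]sunitinib L-malate (15 mg freebase/kg, 100 µCi/kg). One male and one female killed by CO2 at 3, 6, 24, 72 and 168 h. Carcasses frozen in solid CO2/hexane, embedded and cut into 30 µm sagittal sections, then freeze-dried. Radioactivity quantified by whole-body autoradiography against standards by regression, background subtracted.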

Large intestine = test: Drug concentration in female albino rat large intestine assessed as radioactivity per gram of tissue at 20 mg/kg administered as single dose via gastric gavage measured after 6 hrs by autoradiographic analysis; format: ADME, organism-based; set-up: dose 20 mg/kg, dosed compound name [14C]Sunitinib; conditions: in vivo, po; outline: as §2
Zone of skin [12] = test: Drug concentration in male Lister Hooded pigmented rat abdomen skin assessed as radioactivity per gram of tissue at 20 mg/kg administered as single dose via gastric gavage measured after 336 hrs by autoradiographic analysis; format: ADME, organism-based; set-up: dose 20 mg/kg, dosed compound name [14C]Sunitinib; conditions: in vivo, po
[13] = Drug concentration in female albino rat bladder assessed as radioactivity per gram of tissue at 20 mg/kg administered as single dose via gastric gavage measured after 3 hrs by autoradiographic analysis; format: ADME, organism-based, Urinary bladder; set-up: dose 20 mg/kg, dosed compound name [14C]Sunitinib; conditions: in vivo, po; outline: as §1
Liver = test: Drug concentration in female albino rat liver assessed as radioactivity per gram of tissue at 20 mg/kg administered as single dose via gastric gavage measured after 6 hrs by autoradiographic analysis; format: ADME, organism-based; set-up: dose 20 mg/kg, dosed compound name [14C]Sunitinib; conditions: in vivo, po; outline: as §2
[14] = Drug concentration in male Lister Hooded pigmented rat uveal tract assessed as radioactivity per gram of tissue at 20 mg/kg administered as single dose via gastric gavage measured after 72 hrs by autoradiographic analysis; format: ADME, organism-based; set-up: dose 20 mg/kg, dosed compound name [14C]Sunitinib; conditions: in vivo, po
[15] = Drug concentration in male Lister Hooded pigmented rat bone marrow assessed as radioactivity per gram of tissue at 20 mg/kg administered as single dose via gastric gavage measured after 168 hrs by autoradiographic analysis; format: ADME, organism-based; set-up: dose 20 mg/kg, dosed compound name [14C]Sunitinib; conditions: in vivo, po
[16] = Drug concentration in female albino rat thyroid gland assessed as radioactivity per gram of tissue at 20 mg/kg administered as single dose via gastric gavage measured after 72 hrs by autoradiographic analysis; format: ADME, organism-based; set-up: dose 20 mg/kg, dosed compound name [14C]Sunitinib; conditions: in vivo, po
Spleen [17] = test: Drug concentration in female albino rat spleen assessed as radioactivity per gram of tissue at 20 mg/kg administered as single dose via gastric gavage measured after 24 hrs by autoradiographic analysis; format: ADME, organism-based; set-up: dose 20 mg/kg, dosed compound name [14C]Sunitinib; conditions: in vivo, po
Thymus [18] = test: Drug concentration in male albino rat thymus assessed as radioactivity per gram of tissue at 20 mg/kg administered as single dose via gastric gavage measured after 6 hrs by autoradiographic analysis; format: ADME, organism-based; set-up: dose 20 mg/kg, dosed compound name [14C]Sunitinib; conditions: in vivo, po
Stomach [19] = test: Drug concentration in female Lister Hooded pigmented rat stomach assessed as radioactivity per gram of tissue at 20 mg/kg administered as single dose via gastric gavage measured after 24 hrs by autoradiographic analysis; format: ADME, organism-based; set-up: dose 20 mg/kg, dosed compound name [14C]Sunitinib; conditions: in vivo, po
Outline: (§3)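 Lister Hooded (pigmented) rats, ca 7-8 weeks old, acclimated 7 days, given [14C]sunitinib L-malate by gastric gavage at 20 mg/kg (15 mg freebase/kg, 100 µCi/kg). One male and one female killed by CO2 at 24, 72, 168 and 336 h. Carcasses frozen in solid CO2/hexane and embedded in frozen cellulose. 30 µm sagittal cryosections were freeze-dried. Tissue radioactivity measured by quantitative whole-body autoradiography against calibration standards, with background subtracted.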

Thymus [20] = test: Drug concentration in female Lister Hooded pigmented rat thymus assessed as radioactivity per gram of tissue at 20 mg/kg administered as single dose via gastric gavage measured after 24 hrs by autoradiographic analysis; format: ADME, organism-based; set-up: dose 20 mg/kg, dosed compound name [14C]Sunitinib; conditions: in vivo, po; outline: as §3
Spleen [21] = test: Drug concentration in female albino rat spleen assessed as radioactivity per gram of tissue at 20 mg/kg administered as single dose via gastric gavage measured after 72 hrs by autoradiographic analysis; format: ADME, organism-based; set-up: dose 20 mg/kg, dosed compound name [14C]Sunitinib; conditions: in vivo, po

CCN(CC)CCNC(=O)c1c(C)[nH]c(/[14CH]=C2\C(=O)Nc3ccc(F)cc32)c1C.O=C(O)C[C@H](O)C(=O)O
AUC (Rattus norvegicus [1]): 82039 ng.Eq.hr/ml
Radiolabel recovery [2]: 16%
Radiolabel recovery (Rattus norvegicus [3]): 82.5%
Radiolabel recovery (Spleen [4]): 1.63 ugequiv
Radiolabel recovery [5]: 18.4 ugequiv
Radiolabel recovery (Pancreas): 11.3 ugequiv
Radiolabel recovery (Zone of skin [6]): 2.81 ugequiv
Radiolabel recovery [7]: 0.06 ugequiv
Radiolabel recovery (Stomach [8]): 15.45 ugequiv
Radiolabel recovery [9]: 5.07 ugequiv
Radiolabel recovery [10]: 6.2 ugequiv
Radiolabel recovery [11]: 7.51 ugequiv
Radiolabel recovery (Heart): 6.18 ugequiv
Radiolabel recovery (Large intestine): 7.43 ugequiv
Radiolabel recovery (Zone of skin [12]): 0.3 ugequiv
Radiolabel recovery [13]: 3.73 ugequiv
Radiolabel recovery (Liver): 15.16 ugequiv
Radiolabel recovery [14]: 147.37 ugequiv
Radiolabel recovery [15]: 0.06 ugequiv
Radiolabel recovery [16]: 0.26 ugequiv
Radiolabel recovery (Spleen [17]): 4.42 ugequiv
Radiolabel recovery (Thymus [18]): 6.43 ugequiv
Radiolabel recovery (Stomach [19]): 0.64 ugequiv
Radiolabel recovery (Thymus [20]): 0.88 ugequiv
Radiolabel recovery (Spleen [21]): 0.27 ugequiv
